The results in this text go back to ChEMBL document CHEMBL1121643, “Pyrazolo[5,1-b]quinazolin-9-ones: a new series of antiallergic agents” (1981).

In general, inhibition in vivo refers to the relative decrease from the control value, in per cent. Read a high inhibition in vivo as strong suppression.

What all share (format): functional
The subject of assay [1] is Rattus norvegicus. As to the kind of experiment: Inhibition of passive cutaneous anaphylaxis (PCA) reaction in rats by intraperitoneal administration of 5 mg/kg. As to conditions: ip. Put shortly:
(§1)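 Rats were sensitized by intradermal antiserum dilutions at several dorsal sites. After 48 h they were challenged iv with 1 mg ovalbumin in 1 mL saline containing 0.25% Evans blue. Drug was suspended in 1% gum tragacanth in saline and given ip or orally 10–15 min before challenge. Rats were killed 30 min later and the mean orthogonal wheal diameter was measured.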

Assay [2] has as its system Rattus norvegicus. As to the kind of experiment: Inhibition of passive cutaneous anaphylaxis (PCA) reaction in rats, peroral administration 5 mg/kg. Conditions: route oral. Put shortly:
as §1

Assay [3] concerns Rattus norvegicus. Nature of the assay: Inhibition of the passive cutaneous anaphylaxis (PCA) reaction in rats by intravenous administration of 0.1 mg/kg. In a few lines: (§2)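 Rats were given intradermal antiserum dilutions on the back. At 48 h, drug dissolved in the challenge solution (1 mg ovalbumin, 0.25% Evans blue, 1 mL saline) was injected iv with the antigen; sodium bicarbonate in slight molar excess was used if needed. Wheal diameters were read 30 min later and plotted against antiserum concentration, with the least-squares line extrapolated to a zero-antiserum base value. Five rats per group.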

Assay [4] deals with Rattus norvegicus. As to the kind of experiment: Ability to inhibit the passive cutaneous anaphylaxis (PCA) reaction in rats by peroral administration of 2 mg/kg. Conditions: route oral. In a few lines: as §1
For assay [5], the system named is Rattus norvegicus. Nature of the assay: Ability to inhibit the passive cutaneous anaphylaxis (PCA) reaction in rats by intravenous administration of 0.5 mg/kg. In a few lines:
as §2

The test system of assay [6] is Rattus norvegicus. As to the kind of experiment: Inhibition of the passive cutaneous anaphylaxis (PCA) reaction in rats by intravenous administration of 0.01 mg/kg. In a few lines: as §2

Each structure is given as a SMILES string.

Compound `COc1cccc2c(=O)n3nc(C(=O)O)cc3n(C)c12` registered an inhibition in vivo at 5 mg/kg in the assay on Rattus norvegicus [1] of 60%.

As for `COc1cccc2nc3cc(C(=O)Nc4nn[nH]n4)nn3c(O)c12`, the values for the inhibition in vivo at 5 mg/kg in the assay with Rattus norvegicus [1] and in the assay with Rattus norvegicus [2] were 100% and 18%, respectively.

With `CC(=O)Nc1ccc2c(c1)c(=O)n1nc(C(=O)O)cc1n2C`, in the assay with Rattus norvegicus [2], at 5 mg/kg the inhibition in vivo was 0%.

For the compound `O=C(O)c1cc2nc3c(O)cccc3c(O)n2n1`, in the assay with Rattus norvegicus [1], the inhibition in vivo at 5 mg/kg was determined as 100%. The inhibition in vivo at 0.1 mg/kg in the assay with Rattus norvegicus [3] was determined as 75%.

For `CCn1c2ccc(Cl)cc2c(=O)n2nc(C(=O)O)cc12`, the inhibition in vivo at 0.1 mg/kg in the assay with Rattus norvegicus [3] worked out at 16%.

Regarding `Cc1ccc2c(c1)c(=O)n1nc(C(=O)O)cc1n2C`, the inhibition in vivo at 2 mg/kg with Rattus norvegicus [4] was 25%. Also, testing at 0.5 mg/kg in the assay on Rattus norvegicus [5] gave an inhibition in vivo of 55%.

Turning to `CSc1ccc2nc3cc(C(=O)Nc4nn[nH]n4)nn3c(O)c2c1`, in the assay on Rattus norvegicus [1], the inhibition in vivo at 5 mg/kg was 90%.

Turning to `Cn1c2ccc(F)cc2c(=O)n2nc(-c3nn[nH]n3)cc12`, testing at 2 mg/kg in the assay on Rattus norvegicus [4] gave an inhibition in vivo of 27%. The inhibition in vivo at 5 mg/kg in the assay with Rattus norvegicus [1] amounted to 100%; with Rattus norvegicus [2], 8%. In addition, 0.1 mg/kg produced 100% inhibition in vivo in the assay with Rattus norvegicus [3]. For the same compound, the inhibition in vivo at 0.01 mg/kg in the assay with Rattus norvegicus [6] is 10%.

For the compound `Cn1c2ccc(Cl)cc2c(=O)n2nc(-c3nn[nH]n3)cc12`, the inhibition in vivo at 2 mg/kg in the assay on Rattus norvegicus [4] is 39%. Moreover, the inhibition in vivo at 5 mg/kg in the assay with Rattus norvegicus [1] was 100%; with Rattus norvegicus [2], 0%. In addition, the inhibition in vivo at 0.01 mg/kg with Rattus norvegicus [6] is 17%. For the same compound, in the assay with Rattus norvegicus [5], at 0.5 mg/kg the inhibition in vivo was 100%.

Consider `O=C(O)c1cc2nc3ccc(O)cc3c(O)n2n1`, for which the inhibition in vivo at 5 mg/kg with Rattus norvegicus [1] is 100%; in the assay on Rattus norvegicus [2], 0%.

In the case of `Cn1c2ccc(F)cc2c(=O)n2nc(C(=O)O)cc12`, the inhibition in vivo at 2 mg/kg with Rattus norvegicus [4] stood at 40%. The same compound registered an inhibition in vivo at 5 mg/kg in the assay with Rattus norvegicus [1] of 83%. The same compound registered an inhibition in vivo at 0.5 mg/kg in the assay on Rattus norvegicus [5] of 84%.

Take `COc1cccc2nc3cc(C(=O)O)nn3c(O)c12`: the inhibition in vivo at 5 mg/kg in the assay with Rattus norvegicus [1] came out at 62%; in the assay with Rattus norvegicus [2], 18%.

As to `Oc1c2cc(Cl)ccc2nc2cc(-c3nn[nH]n3)nn12`, the inhibition in vivo at 5 mg/kg was determined as 25% with Rattus norvegicus [1] and 1% with Rattus norvegicus [2].

As to `O=C(Nc1nn[nH]n1)c1cc2nc3ccc(Cl)cc3c(O)n2n1`, the inhibition in vivo at 5 mg/kg was 22% in the assay with Rattus norvegicus [1] and 8% in the assay on Rattus norvegicus [2].

For the compound `COc1ccc2c(c1)c(=O)n1nc(-c3nn[nH]n3)cc1n2C`, the inhibition in vivo at 5 mg/kg turned out to be 100% in the assay on Rattus norvegicus [1] and 0% in the assay with Rattus norvegicus [2]. In the assay on Rattus norvegicus [5], this compound registered an inhibition in vivo at 0.5 mg/kg of 100%.

With `COc1cc2c(=O)n3nc(C(=O)O)cc3n(C)c2cc1OC`, the inhibition in vivo at 5 mg/kg in the assay on Rattus norvegicus [1] was 100%; with Rattus norvegicus [2], 6%.

With `COc1cc2nc3cc(C(=O)Nc4nn[nH]n4)nn3c(O)c2cc1OC`, the inhibition in vivo at 5 mg/kg in the assay on Rattus norvegicus [1] was 100%; with Rattus norvegicus [2], 0%.

Consider `COc1cccc2c(O)n3nc(-c4nn[nH]n4)cc3nc12`, for which the inhibition in vivo at 5 mg/kg with Rattus norvegicus [1] came out at 27%; in the assay on Rattus norvegicus [2] it was 3%.

As for `O=C(O)c1cc2n(Cc3ccccc3)c3ccc(Cl)cc3c(=O)n2n1`, the inhibition in vivo at 5 mg/kg in the assay on Rattus norvegicus [2] is 7%.

Regarding `COc1cccc2c(O)n3nc(C(=O)Nc4nn[nH]n4)cc3nc12`, the results for the inhibition in vivo at 5 mg/kg in the assay with Rattus norvegicus [1] and in the assay on Rattus norvegicus [2] were 100% and 14%, respectively.

For the compound `Cc1ccc2nc3cc(C(=O)O)nn3c(O)c2c1`, the inhibition in vivo at 5 mg/kg was determined as 100% with Rattus norvegicus [1] and 0% in the assay with Rattus norvegicus [2].

For `Cn1c2ccc(N)cc2c(=O)n2nc(C(=O)O)cc12`, the inhibition in vivo at 5 mg/kg in the assay with Rattus norvegicus [1] amounted to 84%; in the assay with Rattus norvegicus [2] it was 0%. Moreover, 0.1 mg/kg produced 16% inhibition in vivo in the assay on Rattus norvegicus [3].

As for `O=C(O)c1cc2nc3ccc(Cl)cc3c(O)n2n1`, the inhibition in vivo at 5 mg/kg turned out to be 45% in the assay on Rattus norvegicus [1] and 0% with Rattus norvegicus [2].

For the compound `O=C(O)c1cc2nc3cccc(C(F)(F)F)c3c(O)n2n1`, the inhibition in vivo at 5 mg/kg in the assay with Rattus norvegicus [1] is 100%; with Rattus norvegicus [2], 10%.

For `Oc1c2ccccc2nc2cc(-c3nn[nH]n3)nn12`, the inhibition in vivo at 5 mg/kg in the assay with Rattus norvegicus [1] stood at 26%; in the assay on Rattus norvegicus [2] it was 0%.

As to `COc1ccc2c(c1)c(=O)n1nc(C(=O)O)cc1n2C`, the inhibition in vivo at 5 mg/kg is 81% with Rattus norvegicus [1] and 4% in the assay on Rattus norvegicus [2]. The same compound came in with an inhibition in vivo at 0.01 mg/kg with Rattus norvegicus [6] of 23%. The inhibition in vivo at 0.5 mg/kg with Rattus norvegicus [5] turned out to be 100%.

Consider `O=C(O)c1ccc2c(O)n3nc(C(=O)O)cc3nc2c1`, for which the inhibition in vivo at 5 mg/kg in the assay on Rattus norvegicus [1] came to 74%. Testing at 0.1 mg/kg in the assay with Rattus norvegicus [3] gave an inhibition in vivo of 56%.

For the compound `CCOC(=O)c1cc2n(CC)c3ccc(Cl)cc3c(=O)n2n1`, at 5 mg/kg the inhibition in vivo with Rattus norvegicus [1] was 100%.

For the compound `COc1ccc2nc3cc(C(=O)O)nn3c(O)c2c1`, the values for the inhibition in vivo at 5 mg/kg with Rattus norvegicus [1] and in the assay with Rattus norvegicus [2] were 94% and 0%, respectively. Also, in the assay on Rattus norvegicus [6], the inhibition in vivo at 0.01 mg/kg was found to be 30%.

For the compound `O=C(O)c1cc2nc3cc(Cl)c(Cl)cc3c(O)n2n1`, the results for the inhibition in vivo at 5 mg/kg in the assay with Rattus norvegicus [1] and in the assay with Rattus norvegicus [2] were 9% and 0%, respectively.

As to `O=C(Nc1nn[nH]n1)c1cc2nc3ccccc3c(O)n2n1`, the inhibition in vivo at 5 mg/kg in the assay on Rattus norvegicus [1] worked out at 100%; in the assay with Rattus norvegicus [2], 1%.

In the assay on Rattus norvegicus [4], `Cn1c2ccccc2c(=O)n2nc(-c3nn[nH]n3)cc12` registered an inhibition in vivo at 2 mg/kg of 52%. Further, the inhibition in vivo at 5 mg/kg with Rattus norvegicus [1] was 91%; in the assay with Rattus norvegicus [2], 0%. This compound also registered an inhibition in vivo at 0.1 mg/kg in the assay on Rattus norvegicus [3] of 0%. In the assay with Rattus norvegicus [5], this compound had an inhibition in vivo at 0.5 mg/kg of 84%.

For the compound `Cc1cccc2c(O)n3nc(C(=O)Nc4nn[nH]n4)cc3nc12`, the inhibition in vivo at 5 mg/kg worked out at 100% with Rattus norvegicus [1] and 9% with Rattus norvegicus [2].

For the compound `O=C(O)c1cc2nc3ccc(F)cc3c(O)n2n1`, the inhibition in vivo at 5 mg/kg in the assay on Rattus norvegicus [1] stood at 95%; in the assay with Rattus norvegicus [2], 16%. Moreover, the inhibition in vivo at 0.1 mg/kg with Rattus norvegicus [3] came to 62%. In the assay with Rattus norvegicus [6], this compound had an inhibition in vivo at 0.01 mg/kg of 2%.

As for `Nc1ccc2nc3cc(C(=O)O)nn3c(O)c2c1`, the inhibition in vivo at 5 mg/kg with Rattus norvegicus [1] turned out to be 38%; in the assay with Rattus norvegicus [2] it was 16%.

`O=C(Nc1nn[nH]n1)c1cc2nc3ccc(O)cc3c(O)n2n1` came in with an inhibition in vivo at 5 mg/kg with Rattus norvegicus [1] of 100%. Further, in the assay on Rattus norvegicus [3], the inhibition in vivo at 0.1 mg/kg was found to be 90%.

For `O=C(Nc1nn[nH]n1)c1cc2n(Cc3ccccc3)c3ccc(Cl)cc3c(=O)n2n1`, the inhibition in vivo at 5 mg/kg amounted to 3% in the assay on Rattus norvegicus [1] and 0% with Rattus norvegicus [2].

For `CCOC(=O)c1cc2nc3ccccc3c(O)n2n1`, the figures for the inhibition in vivo at 5 mg/kg in the assay with Rattus norvegicus [1] and in the assay with Rattus norvegicus [2] were 74% and 0%, respectively.

Turning to `COc1cc2nc3cc(C(=O)O)nn3c(O)c2cc1OC`, the values for the inhibition in vivo at 5 mg/kg in the assay with Rattus norvegicus [1] and with Rattus norvegicus [2] were 97% and 5%, respectively. The inhibition in vivo at 0.1 mg/kg in the assay with Rattus norvegicus [3] was determined as 100%. The inhibition in vivo at 0.01 mg/kg with Rattus norvegicus [6] amounted to 16%.

As to `O=C(O)c1ccc2nc3cc(C(=O)O)nn3c(O)c2c1`, the figures for the inhibition in vivo at 5 mg/kg in the assay on Rattus norvegicus [1] and with Rattus norvegicus [2] were 21% and 7%, respectively.

With `Cn1c2ccc(NC(=O)c3ccccc3)cc2c(=O)n2nc(C(=O)O)cc12`, the results for the inhibition in vivo at 5 mg/kg in the assay with Rattus norvegicus [1] and in the assay with Rattus norvegicus [2] were 54% and 1%, respectively.

In turn, `Cc1cc2n(C)c3ccc(C(=O)O)cc3c(=O)n2n1` showed an inhibition in vivo at 2 mg/kg in the assay with Rattus norvegicus [4] of 9%. The same compound returned an inhibition in vivo at 0.5 mg/kg in the assay with Rattus norvegicus [5] of 21%.

For `Cc1cccc2c(O)n3nc(C(=O)O)cc3nc12`, the values for the inhibition in vivo at 5 mg/kg with Rattus norvegicus [1] and in the assay on Rattus norvegicus [2] were 58% and 0%, respectively.

Take `CCCOc1cccc2c(=O)n3nc(C(=O)O)cc3n(CCC)c12`: the inhibition in vivo at 5 mg/kg in the assay on Rattus norvegicus [1] came to 72%.
